Source: PubChem
The list is not random: actives were taken first. Their share in the collection is about 2.4%.
Cneo AK release – causes C. neoformans cell lysis | adenylate kinase release luminescence, 4 h; normalised: neutral wells 0, clomiphene wells 100 | lysis activity, % at 15 µM | hit rate 0.2% among 360,000 | AID 651654;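 active = mean lysis activity across replicates of at least 80%, whatever share of replicates individually reach that level; inactive = mean lysis activity below 80%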
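Assay system: log-phase C. neoformans yeast / Quantity: yeast cell density of 5 × 10^6 cells/mL / Medium: fresh YPD growth medium / Compound: single dose / Timing: static 4 h at 37 °C with compound, 1 h detection / Measured by: adenylate kinase release luminescence / Read-out: lysis from increased AK signal / Benchmarks: Clomiphene as positive lysis control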
GSIS activator – primary screen for activators of insulin secretion dependent on glucose, INS-1E cells, GLuc reporter luminescence; hit rate 0.61% among 370,000; activation, % at 16.6 µM; INS-1E GLuc reporter insulin secretion, 2-3 h; AID 743287;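 active = lowest replicate activation of at least 40%, so every replicate reaches that level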;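 note: 0% = median of neutral control wells and 100% = median of IBMX positive control wells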
Rtt109 Vps75 – inhibitors of Candida albicans Rtt109/Vps75 histone acetyltransferase | Q5AAJ8 | purified Rtt109/Vps75, ThioGlo CoA-SH fluorescence, 4 h | inhibition, % at 34.9 µM | hit rate 0.16% among 330,000;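 active = inhibition of at least 50% in every replicate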
dFosB activator – activators of mouse delta FosB homodimer. activation, % at 25 µM. hit rate 0.99% among 340,000. purified delta FosB, TAMRA-CDK5 oligo fluorescence polarization; percent of positive-control signal above neutral wells. P13346;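 active = mean activation above about 17%, with every replicate also reaching it, limit read from the data, passing the limit was not always enough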
Target sequence (P13346 whole entry, looked up): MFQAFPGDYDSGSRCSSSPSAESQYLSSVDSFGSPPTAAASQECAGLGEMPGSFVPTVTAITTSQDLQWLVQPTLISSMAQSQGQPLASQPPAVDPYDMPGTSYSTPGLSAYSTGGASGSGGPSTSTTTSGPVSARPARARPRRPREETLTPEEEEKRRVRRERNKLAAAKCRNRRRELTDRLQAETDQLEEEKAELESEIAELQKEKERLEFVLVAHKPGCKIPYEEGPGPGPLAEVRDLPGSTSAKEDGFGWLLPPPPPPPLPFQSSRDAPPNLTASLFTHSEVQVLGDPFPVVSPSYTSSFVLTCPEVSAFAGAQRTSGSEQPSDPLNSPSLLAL
miR-122 sensor – blocks miR-122 activity in Huh7 sensor cells; Huh7 miR-122 Renilla luciferase sensor, 48 h; neutral wells = 0, positive control = 100; activation (reporter increase), % at 12.5 µM; hit rate 0.3% among 340,000; AID 602342;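 active = mean replicate activation score at least 90 and every replicate individually at or above 90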;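 note: higher luciferase means less miR-122 activity so hits act as miR-122 inhibitors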
HIV Env fusion – HIV envelope-mediated fusion inhibition | AID 651610 | inhibition, % at 12.3 µM | hit rate 1.1% among 360,000 | HeLa-JRFL Env/CEM21 cell fusion, luciferase;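 active = mean replicate inhibition score of at least 50 and every replicate individually at or above 50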;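 note: 0% = plate neutral controls and 100% = maraviroc near 300 nM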
Starred values were filed as active, the others as inactive; / = no result shown; + = active, no number; ! = a repeat was not active; [ ] = dose if it differs, or a comment.

SMILES	Cneo AK release	GSIS activator	Rtt109 Vps75	dFosB activator	miR-122 sensor	HIV Env fusion
Cc1nn(-c2ccccc2)c(N2CCCC2)c1/C=N/NC(=S)Nc1ccc(F)cc1	-2.2	74.5*	/	-11.8	3.7	6.0
COc1ccc(NC(=O)Nc2ccc3c(c2)C(=O)N([C@H](C)CO)C[C@H](C)[C@H](CN(C)CC2CCCCC2)OCCCC[C@@H](C)O3)cc1	1.2	-6.7	/	/	8.4[16.7 µM]	3.7[16.7 µM]
CC(C)NC(=O)Nc1ccc2c(c1)CC(=O)N([C@@H](C)CO)C[C@H](C)[C@H](CN(C)S(=O)(=O)c1cccs1)O2	4.3	4.1	/	/	8.9[16.7 µM]	56.5*[16.7 µM]
Cc1cc(C2N=C(N)Nc3nc4ccccc4n32)c(C)n1-c1ccccc1Cl (stereo not given)	-4.2	/	/	75.6*	/	/
COc1ccc2c3c([nH]c2c1)[C@H](CO)N(C(=O)C1CCCCC1)CC31CCN(Cc2nccs2)CC1	/	2.4	/	/	/	/
CCS(=O)(=O)N[C@H]1C=C[C@@H](CC(=O)NCc2ccc(Cl)cc2)O[C@@H]1CO	16.2	-11.0	/	/	/	2.8[16.7 µM]
COc1ccc2c3c([nH]c2c1)[C@@H](CO)N(C(=O)Nc1cccc(F)c1)CC31CN(S(=O)(=O)c2cccc(C)c2)C1	/	-20.1	/	/	/	79.9*[16.7 µM]
O=C(Nc1ccc(C(F)(F)F)cc1)N[C@H]1CC[C@H](CCn2cc(C3(O)CCCC3)nn2)O[C@H]1CO	1.9	-9.3	/	/	/	14.6[16.7 µM]
O=C(O)c1cccc(-n2sc3ccccc3c2=O)c1	-0.6	51.1	178.3*	-3.2	0.8	-14.9
CS(=O)(=O)Nc1ccc(C(=O)NCCSC2CCCCC2)cc1	/	/	-5.7	-2.9	-3.0	/
C[C@@H]1CN([C@@H](C)CO)C(=O)Cc2cc(NC(=O)Nc3cccc4ccccc34)ccc2O[C@@H]1CN(C)C(=O)NC1CCCCC1	-6.1	-5.7	/	/	167.0*[16.7 µM]	-0.3[16.7 µM]
O=C(c1ccncc1)N1CC(=O)N2[C@H](CO)[C@@H](c3ccc(C#CCC4CCCC4)cc3)[C@H]2C1	/	31.6	/	/	/	/
N#Cc1c(N)n(C2CCCCC2)c2nc3ccccc3nc12	-1.8	43.1*	-10.0	-7.3	4.7	/
CCc1cccc(NS(=O)(=O)c2ccc3c(c2)N(C)CCO3)c1	2.0	-26.0	-5.6	-0.5	172.4*	4.0
CC(=O)N(C)C[C@@H]1Oc2c(N)cccc2C(=O)N(C)C[C@@H]1C	/	27.4	/	/	/	/
Cc1ccc(S(=O)(=O)N[C@@H]2C=C[C@@H](CC(=O)NCCc3ccncc3)O[C@H]2CO)cc1	3.9	2.9	/	/	/	16.7[16.7 µM]
C[C@H](CO)N1C[C@H](C)[C@H](CN(C)Cc2ccccc2)Oc2ccc(NC(=O)Nc3cccc4ccccc34)cc2CC1=O	-2.6	-4.1	/	/	0.3[16.7 µM]	60.2*[16.7 µM]
CCC(=O)Nc1ccc(C(=O)N/N=C/c2ccc([N+](=O)[O-])cc2)cc1	-1.3	12.3	3.7	-8.9	4.2	10.7
O=C(NC1CCCCC1)C(c1cccs1)N(Cc1cccs1)C(=O)c1ccco1 (stereo not given)	-1.2	/	-2.8	-5.7	4.7	83.6*
CC(C)(C)C(=O)C1=C(O)C(=O)N(Cc2ccccc2)C1c1ccccc1F (stereo not given)	-0.8	-6.9	3.2	-7.2	238.7*	5.3
COc1ccc2sc(N(CCCN(C)C)C(=O)c3ccc(C(=O)c4ccccc4)cc3)nc2c1	-0.3	-52.0	15.9	21.7*	1.9	/
COc1ccc(NS(=O)(=O)c2cc(NC(=O)c3ccc(F)cc3)ccc2OC)cc1	0.6	-13.8	14.2	-0.5	108.4*	-10.4
Cc1ccc(S(=O)(=O)N2C[C@@H]3N[C@H](C2)C3c2ccc(/C=C/c3ccccc3)cc2)cc1 (stereo not given in full)	/	502.3*!	/	/	/	/
Cc1c(NC(=S)NC(=O)c2sc3ccccc3c2Cl)cccc1C(=O)O	-1.1	62.7*	8.0	-9.2	/	-75.6
O=C(NCc1ccccc1)C(c1ccco1)N1CCN(C(=O)C2CCCO2)CC1 (stereo not given)	/	-10.0	/	/	/	11.8
CCOc1ccc(-c2nc(CSc3nnc(N)s3)cs2)cc1OC	-1.3	56.8*	-1.9	-4.7	-1.5	/
O=c1c2ccccc2sn1-c1ccccc1	-0.9	256.4*	17.0	-6.2	3.7	-59.8
COc1ccc(CN(C)C[C@@H]2OCCCC[C@@H](C)Oc3ccc(NC(=O)Nc4ccccc4)cc3C(=O)N([C@@H](C)CO)C[C@H]2C)cc1	10.4	-14.4	/	/	1.5[16.7 µM]	9.6[16.7 µM]
